Test results from ChEMBL document CHEMBL4196201, “Discovery of N-(4-{[5-Fluoro-7-(2-methoxyethoxy)quinazolin-4-yl]amino}phenyl)-2-[4-(propan-2-yl)-1 H-1,2,3-triazol-1-yl]acetamide (AZD3229), a Potent Pan-KIT Mutant Inhibitor for the Treatment of Gastrointestinal Stromal Tumors” (J Med Chem, 2018).
In brackets after ≈: the same amount, converted by molar mass. Activity calls are given as the source filed them. The calls are words filed in the database; no cut-off is given here.

What was measured:
[1] = Solubility in pH 6.5 phosphate buffer at 37 degC; assay type: physicochemical
Summary of the method: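 Solubility of crystalline Form A was measured in pH6.5 phosphate buffer at 37°C.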

[2] = Permeability from apical to basolateral side in human Caco2 cells at 10 uM at pH 6.5; assay type: ADME, cell-based; conditions: Caco-2, pH 6.5, read-out: permeability
Summary of the method: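 Caco2 permeability from A to B was measured at pH6.5 using a 10 μM compound solution, reported in units of 1E-6 cm/s.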

[3] = Protein binding in dog plasma assessed as unbound fraction level; assay type: ADME, cell-free, Canis lupus familiaris
[4] = Intrinsic clearance in rat hepatocytes assessed per million cells; assay type: ADME, cell-based, Hepatocyte; conditions: read-out: CLH
[5] = Intrinsic clearance in dog hepatocytes assessed per million cells; assay type: ADME, cell-based, Canis lupus familiaris, Hepatocyte; conditions: read-out: CLH
[6] = molecular target: Voltage-gated inwardly rectifying potassium channel KCNH2 (Homo sapiens, UniProt Q12809); test: Inhibition of human ERG
[7] = Clearance in CD1 mouse at 10 umol/kg, iv; assay type: ADME, organism-based; conditions: in vivo
Summary of the method: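 PK was run in CD1 mice with an iv dose of 10 μMol/kg and an oral dose of 21 μMol/kg. Cl, Vdss, t1/2 and F% were derived.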

[8] = Oral bioavailability in Han Wistar rat at […]; assay type: ADME, organism-based; conditions: in vivo
[9] = Oral bioavailability in dog at […]; assay type: ADME, organism-based, Canis lupus familiaris; conditions: in vivo
Mus musculus [10] = test: Inhibition of Kit exon 11 deletion (557 to 558 residues) and D816H mutant (unknown origin) transfected in mouse BA/F3 cells allografted in CB17 SCID mouse assessed as reduction in ERK phosphorylation at 20 mg/kg, po administered as single dose measured after 8 hrs; assay type: functional, organism-based
Summary of the method: (§1)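 A single 20 mg/kg p.o. dose was given to mice carrying exon 11 del/D816H Ba/F3 allografts. Tumor pKIT, pERK and pAKT were measured over a timecourse, with free compound cover tracked in the same study.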

Mus musculus [11] = test: Inhibition of Kit exon 11 deletion (557 to 558 residues) and D816H mutant (unknown origin) transfected in mouse BA/F3 cells allografted in CB17 SCID mouse assessed as reduction in AKT phosphorylation at 20 mg/kg, po administered as single dose measured after 8 hrs; assay type: functional, organism-based; summary of the method: as §1
Mus musculus [12] = test: Inhibition of Kit exon 11 deletion (557 to 558 residues) and D816H mutant (unknown origin) transfected in mouse BA/F3 cells allografted in CB17 SCID mouse assessed as reduction in AKT phosphorylation at 20 mg/kg, po administered as single dose measured after 24 hrs; assay type: functional, organism-based; summary of the method: as §1
BaF3 = test: Antitumor activity against mouse BA/F3 cells expressing Kit exon 11 deletion (557 to 558 residues) and V654 mutant (unknown origin) allografted in CB17 SCID mouse assessed as tumor regression at 2 mg/kg, po bid measured on last day of dosing; assay type: functional
Summary of the method: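 Ba/F3 cells bearing the KIT exon 11 del/D816H or exon 11 del/V654A mutation were grown as allografts in mice. Compounds were given p.o. once (QD) or twice daily (BD), and vehicle was given BD p.o. Tumor growth inhibition and regression (%) were taken on the last day of dosing. p-values were calculated relative to vehicle.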

[13] = system: Mast/stem cell growth factor receptor Kit (Homo sapiens), P10721 [UNDEFINED MUTATION]
[14] = system: Mast/stem cell growth factor receptor Kit (Homo sapiens), P10721 [UNDEFINED MUTATION]; remark: listed apart in the source
[15] = molecular target: Vascular endothelial growth factor receptor 2 (Homo sapiens) (UniProt P35968)
[16] = molecular target: Mast/stem cell growth factor receptor Kit (Homo sapiens) (UniProt P10721)
[17] = molecular target: Mast/stem cell growth factor receptor Kit (Homo sapiens) (UniProt P10721); remark: listed apart in the source
[18] = system: Mast/stem cell growth factor receptor Kit (Homo sapiens), P10721 [UNDEFINED MUTATION]; remark: listed apart in the source
[19] = system: Mast/stem cell growth factor receptor Kit (Homo sapiens), P10721 [V560D]
[20] = system: Mast/stem cell growth factor receptor Kit (Homo sapiens), P10721 [V560D,D816H]
[21] = system: Mast/stem cell growth factor receptor Kit (Homo sapiens), P10721 [D816V]
Chain of Mast/stem cell growth factor receptor Kit (Homo sapiens), P10721 [D816V] (P10721 whole entry D816V): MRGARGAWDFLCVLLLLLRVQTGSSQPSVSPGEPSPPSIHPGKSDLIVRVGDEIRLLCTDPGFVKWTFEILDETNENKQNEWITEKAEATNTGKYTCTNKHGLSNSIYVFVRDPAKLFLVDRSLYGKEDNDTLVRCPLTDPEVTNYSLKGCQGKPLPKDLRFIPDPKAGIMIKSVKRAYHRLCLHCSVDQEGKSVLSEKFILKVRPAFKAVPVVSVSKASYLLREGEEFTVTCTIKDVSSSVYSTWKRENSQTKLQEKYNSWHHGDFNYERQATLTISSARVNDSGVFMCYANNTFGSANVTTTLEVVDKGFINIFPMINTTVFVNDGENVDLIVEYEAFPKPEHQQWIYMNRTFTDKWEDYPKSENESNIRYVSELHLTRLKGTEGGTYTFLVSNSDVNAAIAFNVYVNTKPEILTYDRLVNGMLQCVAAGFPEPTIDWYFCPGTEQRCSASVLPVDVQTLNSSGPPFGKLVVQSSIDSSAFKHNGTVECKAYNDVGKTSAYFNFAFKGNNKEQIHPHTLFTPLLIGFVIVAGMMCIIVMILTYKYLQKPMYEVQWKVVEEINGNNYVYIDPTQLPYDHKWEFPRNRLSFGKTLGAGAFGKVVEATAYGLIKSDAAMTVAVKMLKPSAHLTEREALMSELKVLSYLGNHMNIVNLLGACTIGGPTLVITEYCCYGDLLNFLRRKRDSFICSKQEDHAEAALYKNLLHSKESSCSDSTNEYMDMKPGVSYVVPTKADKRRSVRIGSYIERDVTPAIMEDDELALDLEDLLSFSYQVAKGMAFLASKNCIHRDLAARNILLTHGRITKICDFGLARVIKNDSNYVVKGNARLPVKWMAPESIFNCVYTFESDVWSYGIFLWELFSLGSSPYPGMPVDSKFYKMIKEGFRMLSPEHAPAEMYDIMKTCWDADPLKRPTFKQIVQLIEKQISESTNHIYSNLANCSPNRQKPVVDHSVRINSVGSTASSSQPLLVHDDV

Chain of Mast/stem cell growth factor receptor Kit (Homo sapiens), P10721 [UNDEFINED MUTATION] (P10721 whole entry, looked up, stated change not applied): as the sequence (P10721 whole entry D816V) above, with V816D counted along it
Chain of Mast/stem cell growth factor receptor Kit (Homo sapiens) (P10721 whole entry): as the sequence (P10721 whole entry D816V) above, with V816D counted along it
Chain of Mast/stem cell growth factor receptor Kit (Homo sapiens), P10721 [V560D] (P10721 whole entry V560D): as the sequence (P10721 whole entry D816V) above, with V560D, V816D counted along it
Chain of Mast/stem cell growth factor receptor Kit (Homo sapiens), P10721 [V560D,D816H] (P10721 whole entry V560D/D816H): as the sequence (P10721 whole entry D816V) above, with V560D, V816H counted along it
Chain of Vascular endothelial growth factor receptor 2 (Homo sapiens) (P35968 whole entry): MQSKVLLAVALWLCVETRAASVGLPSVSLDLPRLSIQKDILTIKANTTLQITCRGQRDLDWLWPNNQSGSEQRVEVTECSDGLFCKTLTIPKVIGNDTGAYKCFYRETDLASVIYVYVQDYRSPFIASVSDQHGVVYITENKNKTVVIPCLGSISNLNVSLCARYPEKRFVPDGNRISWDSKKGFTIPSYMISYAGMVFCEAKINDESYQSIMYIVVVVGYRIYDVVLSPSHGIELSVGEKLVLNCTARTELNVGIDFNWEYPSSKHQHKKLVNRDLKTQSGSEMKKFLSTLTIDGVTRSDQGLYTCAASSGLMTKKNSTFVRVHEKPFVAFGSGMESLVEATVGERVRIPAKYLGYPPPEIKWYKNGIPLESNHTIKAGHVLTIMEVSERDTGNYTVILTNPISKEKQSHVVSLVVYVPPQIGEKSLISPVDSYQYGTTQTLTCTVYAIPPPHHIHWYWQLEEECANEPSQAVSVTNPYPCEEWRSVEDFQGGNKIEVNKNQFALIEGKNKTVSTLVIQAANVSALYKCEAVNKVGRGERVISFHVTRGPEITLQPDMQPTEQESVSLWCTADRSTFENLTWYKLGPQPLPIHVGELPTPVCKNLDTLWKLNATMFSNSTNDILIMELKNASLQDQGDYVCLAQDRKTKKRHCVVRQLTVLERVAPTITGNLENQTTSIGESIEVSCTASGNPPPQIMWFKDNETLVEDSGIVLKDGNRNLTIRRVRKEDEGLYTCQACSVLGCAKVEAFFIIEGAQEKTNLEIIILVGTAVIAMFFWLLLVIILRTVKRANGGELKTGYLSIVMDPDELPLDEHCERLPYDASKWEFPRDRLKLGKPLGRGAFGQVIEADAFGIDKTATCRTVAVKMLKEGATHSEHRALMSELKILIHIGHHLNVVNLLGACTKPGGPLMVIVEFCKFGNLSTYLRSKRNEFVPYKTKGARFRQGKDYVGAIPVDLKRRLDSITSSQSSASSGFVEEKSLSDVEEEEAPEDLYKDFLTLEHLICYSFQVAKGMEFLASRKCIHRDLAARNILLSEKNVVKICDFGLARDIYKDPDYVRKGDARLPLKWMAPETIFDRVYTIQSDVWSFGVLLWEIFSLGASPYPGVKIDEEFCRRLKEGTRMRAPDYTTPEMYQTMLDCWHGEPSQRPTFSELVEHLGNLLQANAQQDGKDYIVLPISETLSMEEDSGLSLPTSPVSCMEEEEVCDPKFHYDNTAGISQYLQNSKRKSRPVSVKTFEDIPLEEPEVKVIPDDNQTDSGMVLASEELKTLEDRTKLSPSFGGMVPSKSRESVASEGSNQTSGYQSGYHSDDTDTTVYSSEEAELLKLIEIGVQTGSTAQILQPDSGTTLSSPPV
Chain of Voltage-gated inwardly rectifying potassium channel KCNH2 (Q12809 whole entry): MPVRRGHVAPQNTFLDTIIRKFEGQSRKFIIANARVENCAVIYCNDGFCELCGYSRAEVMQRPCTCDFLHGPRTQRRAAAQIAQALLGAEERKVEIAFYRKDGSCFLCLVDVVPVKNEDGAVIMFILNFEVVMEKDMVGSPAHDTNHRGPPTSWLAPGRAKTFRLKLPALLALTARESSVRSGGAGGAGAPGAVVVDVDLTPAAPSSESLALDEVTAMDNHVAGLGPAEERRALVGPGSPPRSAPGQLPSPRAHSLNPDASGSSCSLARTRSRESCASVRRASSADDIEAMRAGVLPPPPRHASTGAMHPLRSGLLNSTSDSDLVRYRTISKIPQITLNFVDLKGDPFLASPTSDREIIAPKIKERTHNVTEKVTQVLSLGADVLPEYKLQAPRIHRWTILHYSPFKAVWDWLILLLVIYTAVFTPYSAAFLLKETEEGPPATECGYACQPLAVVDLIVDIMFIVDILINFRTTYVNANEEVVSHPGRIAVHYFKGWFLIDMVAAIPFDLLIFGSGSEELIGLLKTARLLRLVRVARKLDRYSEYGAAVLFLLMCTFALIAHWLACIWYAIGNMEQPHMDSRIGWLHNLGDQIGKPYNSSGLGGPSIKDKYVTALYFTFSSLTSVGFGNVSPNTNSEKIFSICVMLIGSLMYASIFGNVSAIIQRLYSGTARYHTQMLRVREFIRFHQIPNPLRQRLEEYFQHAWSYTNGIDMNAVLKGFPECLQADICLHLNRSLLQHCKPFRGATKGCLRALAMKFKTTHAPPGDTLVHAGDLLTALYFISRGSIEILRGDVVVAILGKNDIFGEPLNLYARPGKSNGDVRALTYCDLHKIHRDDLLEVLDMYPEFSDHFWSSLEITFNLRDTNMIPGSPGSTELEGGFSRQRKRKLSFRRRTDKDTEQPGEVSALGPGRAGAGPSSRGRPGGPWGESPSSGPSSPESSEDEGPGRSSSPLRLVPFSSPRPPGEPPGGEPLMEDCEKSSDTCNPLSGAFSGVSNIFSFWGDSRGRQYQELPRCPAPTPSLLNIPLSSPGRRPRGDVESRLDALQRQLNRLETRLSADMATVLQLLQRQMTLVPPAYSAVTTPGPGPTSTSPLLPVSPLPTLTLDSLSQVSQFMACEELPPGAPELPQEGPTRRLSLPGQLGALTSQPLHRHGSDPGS

COCCOc1cc(F)c2c(Nc3ccc(NC(=O)Cn4cc(C(C)C)nn4)cc3)ncnc2c1
solubility [1]: 6 µM (≈ 2.88 µg/mL) | Papp A→B at 10 µM [2]: 62.3 ×10⁻⁶ cm/s | fraction unbound [3]: 0.068 | hepatocyte CLint [4]: 17 µL/min/1e6 cells | hepatocyte CLint [5]: < 1 µL/min/1e6 cells | IC50 [6]: > 33300 nM | clearance [7]: 7 mL/min/kg | bioavailability [8]: 79% | bioavailability [9]: 69% | inhibition (Mus musculus [10]): Active | inhibition (Mus musculus [11]): Active | inhibition (Mus musculus [12]): Active | Activity (BaF3): 44% | GI50 [13]: 3 nM | GI50 [14]: 9 nM | GI50 [15]: 1380 nM | GI50 [16]: 22 nM | GI50 [17]: 1 nM | GI50 [18]: 14 nM | GI50 [19]: 1 nM | GI50 [20]: 18 nM | GI50 [21]: 971 nM
